CSC inhib: cancer stem cell viability inhibitors, primary screen, luminescence; cancer stem cell-like cells viability; inhibition, % at 7.5 µM; 300,000 compounds, 1.1% hits; AID 2717, 2010; in the data active = inhibition above about 75%; inconclusive = no clear call, values can overlap the other calls; tested in HMLE shEcad cells
HIF act: HIF pathway transcriptional activators, primary screen, cell-based, U2OS HRE-luciferase, luminescence; U2OS HRE-luciferase reporter; normalized: DMSO 0%, desferrioxamine 100%; activation, % at 7.5 µM (by protocol); 300,000 compounds, 0.32% hits; AID 1910, 2009;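 active = mean activation of at least 10% of the iron chelator positive control signal, with at least half of replicates also reaching 10%; inconclusive = mean and replicate majority disagree about reaching 10%; inactive = mean and most replicates under 10%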
Beta apoptosis: inhibitors of cytokine-induced beta cell apoptosis, primary screen, luminescence; INS-1E cytokine-induced death, ATP luminescence, 48 h; percent of positive-control rescue, neutral wells zero; protection from apoptosis, % (no concentration beside the values); 300,000 compounds, 0.8% hits; AID 435005, 2010;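 active = Every replicate reaches about 75%, or at least half do and their mean reaches it too, limit read from the data; inconclusive = At least half of replicates reach the limit but their mean does not; inactive = Under half of replicates reach the limit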;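 note: higher means more ATP so stronger rescue from cytokine killing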
PolyA inhibitor: polyadenylation inhibitors in yeast reporter cells, primary screen, luminescence, S. cerevisiae; S. cerevisiae SKY197-pL101 polyadenylation reporter, beta-gal luminescence; efflux-impaired pdr1/pdr3 knockout yeast; score 100 = 6 SD above DMSO; activity score, % at 12 µM; 300,000 compounds, 0.02% hits;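 active = lowest replicate activity score at least 50, where 100 means six control SD above control mean; inconclusive = lowest score under 50 but half or more replicates reach 50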;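 note: yeast exposed to compound for 9 h at 30 °C; higher score means more reporter readthrough which indicates perturbed polyadenylation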
Calb FLC: C. albicans growth inhibition with fluconazole, primary screen, CaCi-2 strain, Alamar Blue fluorescence. C. albicans CaCi-2 (fluconazole-resistant clinical isolate) + fluconazole, 48 h. growth inhibition, % (test concentration not listed). 300,000 compounds, 0.57% hits. AID 1979, 2009;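 active = growth inhibition above about 58% in most replicates, limit read from the data, passing the limit was not always enough; inconclusive = exactly half the replicates above a set limit; inactive = most replicates below a set limit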;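 note: all wells also contain fluconazole at 8 µg/ml as a sub-toxic cotreatment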
T cruzi repl: inhibitors of intracellular T. cruzi growth, primary screen, luminescence, NIH3T3 host cells | T. cruzi beta-gal in NIH3T3, 90 h | AID 1885, 2009 | 300,000 compounds, 1.4% hits | inhibition, % (no concentration beside the values);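 active = mean inhibition across valid replicates above about 55%, limit read from the data; inconclusive = mean below that limit but half or more replicates reach it; inactive = mean below it, under half of replicates reach it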;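 note: signal also drops with host cell toxicity which is not excluded here; higher percent means less beta-gal luminescence so fewer parasites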
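Assay system: NIH/3T3 host cells with β-galactosidase reporter T. cruzi; input: 5,000 host fibroblasts per well; compound: single 50 nL compound addition per well in DMSO; timing: ≥90 h infection period, 3 h prior cell attachment; measured by: GalScreen β-gal luminescence, detergent lysis, 60 min; evaluation: percent inhibition of parasite-derived β-gal signal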
Of the large screens only hits and unclear results are named; the others gave an inactive call; ! = a repeat was not active. Only some compounds are listed: those with a hit (about 3.1% of all), similar ones and a draw of the others.

NC(N)=NN=C1c2ccccc2-c2ccccc21	none
O=S(=O)(c1cc(F)ccc1F)N1CCN(c2ncnc3ccccc23)CC1	Beta apoptosis 104.2 (no result: HIF act, PolyA inhibitor, Calb FLC, T cruzi repl)
CC(=Nc1ccc(Br)cc1)c1sc2ccccc2c1O	T cruzi repl 60.3
O=C(c1ccc(C(=O)N2CCN(c3ccccc3F)CC2)nc1)N1CCN(c2ccccc2F)CC1	Calb FLC 95 (no result: CSC inhib, Beta apoptosis)
COc1ccccc1/C=N/NC(=O)C(=O)Nc1ccccc1OC(F)(F)C(F)F	none (no result: HIF act)
CCn1c(=O)cc(C(=O)OC)sc1=Nc1ccc(F)c(F)c1	none
CN(C(=O)CSc1cc(C(=O)c2nccn2C)c2ccccc2n1)c1ccccc1	Beta apoptosis 106 (no result: CSC inhib)
O=C(COC(=O)c1ccc[nH]c1=O)NC1CCCc2ccccc21 (stereo not drawn)	none
COc1ccc(CNS(=O)(=O)NCc2ccc(C)cc2)cc1	none
Oc1ccccc1/C=N/Nc1cc(N2CCCC2)nc(N2CCCC2)n1	T cruzi repl 57.0
O=C(Nc1nncs1)c1cc(S(=O)(=O)N2CCCCC2)ccc1Cl	none (no result: Beta apoptosis)
O=C(O)C1C2C=CC(C2)C1C(=O)Nc1ccc2c(c1)OCCO2 (stereo not drawn)	none (no result: CSC inhib)
CCC(=O)N1CCc2cc(S(=O)(=O)NCCC(=O)N3CCN(c4cccc(OC)c4)CC3)ccc21	HIF act 30
Cc1cccc(C)c1NC(=O)c1nc(S(=O)(=O)Cc2ccccc2)ncc1Cl	none (no result: CSC inhib, Beta apoptosis)
COc1cc2sc3ccc(-c4ccc5[nH]ccc5c4)cc3c(=O)c2cc1OC	PolyA inhibitor inconclusive (no result: Beta apoptosis)
Cc1ccc(/C(=N\O)c2oc3c(C)c4oc(=O)cc(C)c4cc3c2C)cc1	CSC inhib 105, T cruzi repl 59
CN1CCN(Cc2cccc(Oc3ccccc3)c2)CC1	none
COc1ccc(C(c2c[nH]c3ccccc23)c2c[nH]c3ccccc23)cc1O	CSC inhib 119 (no result: HIF act)
Cc1cccc(C(=O)N[C@H](C(=O)Nc2nnc(C3CC3)s2)C(C)C)c1	none
Oc1c(CN2CCCCC2)cc(COCc2ccccc2)c2cccnc12	HIF act 132, T cruzi repl 72
O=C(/C=C/c1ccccc1[N+](=O)[O-])N1CCCCC1	none
C[N+](C)(CCOc1ccccc1)Cc1ccccc1 (tested in a mixture with another compound)	none
CC(CC(=O)N1CCN(c2ccc(C(F)(F)F)cn2)CC1)n1ccnc1 (stereo not drawn)	T cruzi repl 67.5
CC(C)C(=O)N1CCN(c2cc(N3CCN(C)CC3)c(F)cc2[N+](=O)[O-])CC1	T cruzi repl 77
COc1ccc2c(c1)c1nc3n(c(=O)c1n2CC(=O)Nc1ccccc1)CCCS3	none
O=C(c1cc(-c2ccncc2)nc2ccc(Br)cc12)N1CCN(Cc2ccc3c(c2)OCO3)CC1	T cruzi repl 79.3
CCOC(=O)c1ccc(N=c2sc(C(=O)OC)cc(=O)n2CCCN2CCOCC2)cc1	CSC inhib 101.1!
CCNC(=S)NNC(=O)c1cc(-c2ccccc2C)nc2ccccc12	Calb FLC 99
NS(=O)(=O)c1ccc(Nc2nc3ccccc3nc2NS(=O)(=O)c2cccc([N+](=O)[O-])c2)cc1	none
O=C(c1ccc(-c2ccccc2)cc1)C1CCCN(Cc2ccncc2)C1 (stereo not drawn)	T cruzi repl 55
CCOC(=O)C1=C(C)n2c(s/c(=C/c3cccc([N+](=O)[O-])c3)c2=O)=NC1c1ccc(O)c(OC)c1 (stereo not drawn)	T cruzi repl 69.9
COc1ccc2[nH]c3c(NCCC4=CCCCC4)ncnc3c2c1	T cruzi repl 87 (no result: CSC inhib, Beta apoptosis)
CCOc1cc(CNCCCN2CCOCC2)cc(Br)c1OCc1ccccc1Cl	T cruzi repl 80.0
Cn1c(SCC(=O)N/N=C/c2ccc([N+](=O)[O-])s2)nnc1-c1ccccc1	Beta apoptosis inconclusive, T cruzi repl 58
Cc1ccc(NS(=O)(=O)c2ccc(Cl)c(NC(=S)NC(=O)C3CCCCC3)c2)cc1Cl	CSC inhib 106.0, Beta apoptosis 101.6
Cc1cccc(CS(=O)(=O)c2ncc(Cl)c(C(=O)Nc3c(C)cccc3C)n2)c1	none (no result: CSC inhib, Beta apoptosis)
Cc1ccccc1C(=O)N/N=C/c1ccc([N+](=O)[O-])s1	none (no result: CSC inhib, Beta apoptosis)
C[C@H](NC(=O)c1ccccc1)C(=O)Nc1nc(-c2ccccn2)cs1	none
O=C(NCc1csc(-c2ccccc2)n1)c1cc(F)cc2c1OCOC2	none
CNC[C@H](CC1CCCCC1)NC[C@H](CO)NCCc1cccc(C(F)(F)F)c1	CSC inhib 132.1
O=C(COC(=O)c1ccccc1NCCO)Nc1cc(C(F)(F)F)ccc1N1CCOCC1	none
O=C(Nc1nc2ccccc2n1CCN1CCOCC1)c1ccccc1	none
O=C(Nc1ccc(Cl)c(Cl)c1)Nc1nccs1	CSC inhib 95
O=[N+]([O-])c1c(Nc2cccc(O)c2)cc(Cl)c2nonc12	T cruzi repl 60
CSc1ccc(/C=C/C(=O)Nc2ccccc2)cc1	Calb FLC 119 (no result: HIF act, PolyA inhibitor, T cruzi repl)
Cc1c(NS(=O)(=O)c2cccs2)cccc1-c1nc2cccnc2s1	none
CCn1c(C)nc2cc(C(=O)N/N=C(\C)c3ccccc3O)ccc21	Calb FLC inconclusive
COc1cc(C(=O)NCC(c2cccnc2)N2CCN(c3ccc(F)cc3)CC2)cc(OC)c1OC (stereo not drawn)	T cruzi repl 71.5 (no result: PolyA inhibitor, Calb FLC)
c1csc(CNc2ncnc3sccc23)c1	Beta apoptosis 79.9, Calb FLC 84.6
COc1ccc(C(=O)CCC(=O)Nc2cccnc2)cc1OC	none
Oc1ccc(-c2nc3ccc4ccccc4c3c3c2CCC3)cc1O	CSC inhib 108.6
CC(C)(C)OC(=O)C[C@H]1C/C=C\C[C@H](CC(=O)NCCO)C(=O)N[C@@H](c2ccccc2)COC1=O	none (no result: HIF act, PolyA inhibitor, Calb FLC, T cruzi repl)
COc1ccc(NC(=O)CN(C)C(=O)/C=C/c2ccc(S(=O)(=O)N3CCCCCC3)cc2)cc1	Beta apoptosis 75
COc1ccc(C(=O)/C=C/c2ccc(OC)c(CN3CCOCC3)c2)cc1	none
NNc1nc(-c2ccccc2)cs1	Calb FLC inconclusive, T cruzi repl 63
COc1ccc(-c2cc(C(=O)NNC(=S)NC(=O)c3c(-c4ccccc4)noc3C)[nH]n2)cc1	Calb FLC 81.3
CC(C)CN(C(=O)COC(=O)CNC(=O)c1ccccc1F)C1CCS(=O)(=O)C1 (stereo not drawn)	Calb FLC 107.4 (no result: CSC inhib)
CN(C)c1ccc(NC(=O)C2C3C=CC(C3)C2C(=O)O)cc1 (stereo not drawn)	Calb FLC 92
